Results pooled from the literature.
Protocols differ between the studies behind these lines.

CCCCCCCC(=O)N[C@@H](CCCCN)C(=O)N[C@@H](CCCCN)C(=O)N[C@@H](C)C(=O)N[C@@H](CC(C)C)C(=O)N[C@@H](CCCCN)C(=O)N[C@@H](CC(C)C)C(=O)N[C@@H](C)C(=O)N[C@@H](CCCCN)C(=O)N[C@@H](CCCCN)C(=O)N1CCC[C@H]1C(=O)N[C@@H](CC(C)C)C(=O)N[C@@H](CCCCN)C(=O)N[C@@H](CC(C)C)C(=O)N[C@@H](CC(C)C)C(=O)N[C@@H](CCCCN)C(N)=O  AUC(0-inf) (male Sprague-Dawley rat; blood; intravenous; 3 mg/kg; infusion): 273 ng·h/mL
COC(=O)C(NC(=O)c1cn(CCCCCF)c2ccccc12)C(C)(C)C (stereo not shown)  AUC(0-t) (male Sprague-Dawley rat; plasma; subcutaneous; 50 µg/kg): 8.61 ng·h/mL
CCC[C@@](N)(CO)CCc1ccc(OCCCCCC(C)C)cc1  AUC(0-t) (rat; plasma; oral; 10 mg/kg): 1.44 µM·h
CCCCCn1nc(C(=O)Nc2cccc3ccccc23)c2ccccc21  AUC(0-inf) (male Long-Evans rat; plasma; intraperitoneal; 3 mg/kg): 314 ng·h/mL
N=c1c2c(-c3ccccc3)c(-c3ccccc3)n(Cc3ccccc3)c2ncn1[C@H]1CC[C@H](O)CC1  AUC(0-inf) (male Sprague-Dawley rat; plasma; intravenous; 2 mg/kg; single dose): 1700 ng·h/mL
CC(C)(C)[C@H](NC(=O)[C@H](CCONC(=N)N)NC(=O)Cc1ccc(CNC(=N)N)cc1)C(=O)N[C@@H](CCONC(=N)N)C(=O)NCc1ccc(C(=N)N)cc1  AUC(0-inf) (male Sprague-Dawley rat; plasma; intraperitoneal; 2.5 mg/kg): 9640 ng·h/mL
[2H]C([2H])([2H])n1cc2cc(Nc3nc(=O)n(Cc4ncn(C)n4)c(=O)n3Cc3cc(F)c(F)cc3F)c(Cl)cc2n1  AUC(0-t) (male Sprague-Dawley rat; plasma; intravenous; 5 mg/kg): 89900 ng·h/mL
CN(C)C(=O)Oc1cc(OC(=O)N(C)C)cc(-c2cc3ccc(O)cc3o2)c1  AUC(0-t) (male rat; plasma; oral; 5 mg/kg): 17.7 ng·h/mL
[2H]C([2H])(c1cc(F)c(F)cc1F)n1c(=O)n(Cc2ncn(C)n2)c(=O)[nH]/c1=N\c1cc2cn(C)nc2cc1Cl  AUC(0-t) (male Sprague-Dawley rat; plasma; oral; 25 mg/kg): 451000 ng·h/mL
Cl.Cl.O=C(CCN1CCCCC1)c1ccc(-c2ccc(C(=O)CCN3CCCCC3)cc2)cc1  AUC(0-t) (Sprague-Dawley rat; plasma; oral; 25 mg/kg): 135 ng·h/mL
Cn1cnc(Cn2c(=O)[nH]/c(=N\c3cc4cn(C)nc4cc3Cl)n(Cc3cc(F)c(F)cc3F)c2=O)n1  AUC(0-t) (male Sprague-Dawley rat; plasma; oral; 25 mg/kg): 515000 ng·h/mL
CCCCCn1cc(C(=O)Nc2cccc3ccccc23)c2ccccc21  AUC(0-inf) (male Long-Evans rat; plasma; intraperitoneal; 3 mg/kg): 5960 ng·h/mL
O=C([O-])C(=O)[O-].[NH-][C@@H]1CCCC[C@H]1[NH-].[Pt+4] (relative stereo)  AUC(0-t) (rat; plasma; oral; 10 mg/kg): 111 ng·h/mL
